From ChEMBL document CHEMBL1132324, “Structure-activity relationships in 1,4-benzodioxan-related compounds. 6. Role of the dioxane unit on selectivity for alpha(1)-adrenoreceptor subtypes” (J Med Chem, 1999)

Experiments:
[1] = molecular target: T1, Alpha-1B adrenergic receptor (Homo sapiens) (UniProt P35368); assay: The binding affinity was evaluated on cloned human Alpha-1B adrenergic receptor expressed in chinese hamster ovary(CHO) cells by using [3H]prazosin as radioligand.; assay type: cell-based
T1 sequence (whole entry): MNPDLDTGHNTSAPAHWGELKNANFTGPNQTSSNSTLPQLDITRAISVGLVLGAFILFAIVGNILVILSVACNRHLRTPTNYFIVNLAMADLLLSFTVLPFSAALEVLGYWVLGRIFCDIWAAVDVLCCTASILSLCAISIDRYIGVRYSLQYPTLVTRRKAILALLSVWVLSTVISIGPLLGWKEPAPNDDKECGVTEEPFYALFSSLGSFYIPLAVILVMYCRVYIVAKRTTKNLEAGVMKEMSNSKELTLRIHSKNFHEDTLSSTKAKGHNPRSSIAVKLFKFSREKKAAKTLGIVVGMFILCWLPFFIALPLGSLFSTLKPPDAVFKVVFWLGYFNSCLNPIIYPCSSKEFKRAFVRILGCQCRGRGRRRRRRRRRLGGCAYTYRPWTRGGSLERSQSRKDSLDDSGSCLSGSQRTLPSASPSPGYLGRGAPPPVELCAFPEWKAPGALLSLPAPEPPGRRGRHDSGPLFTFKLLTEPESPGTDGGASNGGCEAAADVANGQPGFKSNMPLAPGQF
How it was run: (§1)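 Membranes (30 μg protein) from CHO cells stably expressing each human α1 subtype, in 50 mM Tris-HCl pH 7.4. Incubated with 0.1–0.4 nM [3H]prazosin for 30 min at 25 °C, competitor 1 pM–10 μM. Nonspecific binding with 10 μM phentolamine. Ki by Cheng-Prusoff. 2–3 experiments in triplicate.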

[2] = molecular target: T2, 5-hydroxytryptamine receptor 1A (Homo sapiens) (UniProt P08908); assay: The binding affinity was evaluated on cloned human 5-hydroxytryptamine 1A receptor expressed in HeLa cells by using DPAT as radioligand.; assay type: cell-based
T2 sequence (whole entry): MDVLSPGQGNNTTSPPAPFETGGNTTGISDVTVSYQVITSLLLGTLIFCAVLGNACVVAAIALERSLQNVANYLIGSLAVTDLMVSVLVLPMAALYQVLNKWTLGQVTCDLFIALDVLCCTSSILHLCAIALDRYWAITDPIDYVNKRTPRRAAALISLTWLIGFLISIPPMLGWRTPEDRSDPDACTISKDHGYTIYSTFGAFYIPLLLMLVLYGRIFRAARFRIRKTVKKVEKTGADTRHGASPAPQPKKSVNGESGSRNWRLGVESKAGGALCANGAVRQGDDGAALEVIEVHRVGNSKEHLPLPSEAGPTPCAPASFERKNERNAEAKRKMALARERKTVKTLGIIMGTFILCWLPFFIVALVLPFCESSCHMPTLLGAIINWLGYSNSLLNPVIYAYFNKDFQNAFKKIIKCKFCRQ
How it was run: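 Membranes from HeLa cells stably expressing human 5-HT1A, in 50 mM Tris-HCl pH 7.4, 2.5 mM MgCl2, 10 μM pargyline. Nonspecific binding with 10 μM 5-HT. Filtration. Ki by Cheng-Prusoff. 2–3 experiments in triplicate.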

[3] = molecular target: T3, Alpha-1A adrenergic receptor (Homo sapiens) (UniProt P35348); assay: The binding affinity was evaluated on cloned human Alpha-1A adrenergic receptor expressed in chinese hamster ovary(CHO) cells by using [3H]prazosin as radioligand.; assay type: cell-based; how it was run: as §1
T3 sequence (whole entry): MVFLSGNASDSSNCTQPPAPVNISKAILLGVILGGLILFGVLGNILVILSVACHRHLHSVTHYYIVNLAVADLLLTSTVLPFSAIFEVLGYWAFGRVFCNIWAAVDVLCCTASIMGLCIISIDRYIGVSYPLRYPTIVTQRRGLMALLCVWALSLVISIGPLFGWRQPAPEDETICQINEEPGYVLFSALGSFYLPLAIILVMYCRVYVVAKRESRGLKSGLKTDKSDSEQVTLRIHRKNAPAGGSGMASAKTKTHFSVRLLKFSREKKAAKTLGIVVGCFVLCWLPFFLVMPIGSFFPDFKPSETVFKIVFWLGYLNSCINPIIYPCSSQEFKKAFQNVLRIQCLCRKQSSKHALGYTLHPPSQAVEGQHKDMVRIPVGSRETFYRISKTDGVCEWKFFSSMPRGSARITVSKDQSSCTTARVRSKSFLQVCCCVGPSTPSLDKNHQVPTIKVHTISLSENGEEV

[4] = molecular target: T4, Alpha-1D adrenergic receptor (Homo sapiens) (UniProt P25100); assay: The binding affinity was evaluated on cloned human Alpha-1D adrenergic receptor expressed in chinese hamster ovary(CHO) cells by using [3H]-prazosin as radioligand.; assay type: cell-based; how it was run: as §1
T4 sequence (whole entry): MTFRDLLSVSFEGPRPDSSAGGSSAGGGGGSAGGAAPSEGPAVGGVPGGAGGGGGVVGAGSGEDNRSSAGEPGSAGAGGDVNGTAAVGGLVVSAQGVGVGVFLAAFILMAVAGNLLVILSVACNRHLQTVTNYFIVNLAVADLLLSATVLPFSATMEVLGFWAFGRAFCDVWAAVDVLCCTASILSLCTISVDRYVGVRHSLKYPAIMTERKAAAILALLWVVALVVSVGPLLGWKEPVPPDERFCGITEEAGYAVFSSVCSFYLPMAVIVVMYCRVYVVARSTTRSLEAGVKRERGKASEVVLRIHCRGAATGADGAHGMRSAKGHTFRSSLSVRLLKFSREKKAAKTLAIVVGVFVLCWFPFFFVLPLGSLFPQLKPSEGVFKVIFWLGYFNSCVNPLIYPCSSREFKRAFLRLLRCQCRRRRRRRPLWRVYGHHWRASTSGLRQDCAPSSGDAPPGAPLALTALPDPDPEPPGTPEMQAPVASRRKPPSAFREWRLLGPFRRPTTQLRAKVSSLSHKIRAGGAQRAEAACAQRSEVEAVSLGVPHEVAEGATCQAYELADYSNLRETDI

[5] = molecular target: 5-hydroxytryptamine receptor 2A (Rattus norvegicus) (UniProt P14842); assay: The binding affinity was evaluated on 5-hydroxytryptamine 2A receptor expressed in rat cortex by using [3H]ketanserin as radioligand.
5-hydroxytryptamine receptor 2A (Rattus norvegicus), sequence (P14842 whole entry): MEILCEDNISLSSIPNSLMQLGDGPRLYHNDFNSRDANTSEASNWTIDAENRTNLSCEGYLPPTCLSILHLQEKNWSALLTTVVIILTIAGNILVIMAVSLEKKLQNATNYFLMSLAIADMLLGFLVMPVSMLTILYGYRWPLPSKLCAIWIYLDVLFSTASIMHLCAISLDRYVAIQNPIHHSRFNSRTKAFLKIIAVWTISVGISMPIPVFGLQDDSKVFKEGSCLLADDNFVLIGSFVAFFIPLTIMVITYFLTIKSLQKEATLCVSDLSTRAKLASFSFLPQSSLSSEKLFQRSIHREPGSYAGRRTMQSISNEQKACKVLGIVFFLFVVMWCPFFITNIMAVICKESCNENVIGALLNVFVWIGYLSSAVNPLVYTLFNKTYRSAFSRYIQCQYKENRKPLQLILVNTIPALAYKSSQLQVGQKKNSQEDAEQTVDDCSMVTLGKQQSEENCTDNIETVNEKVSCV
How it was run: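 Rat cerebral cortex membranes in Tris-HCl pH 7.4 with 10 μM pargyline and 0.1% ascorbic acid. Incubated 20 min at 37 °C with 0.7–1.3 nM [3H]ketanserin. Nonspecific binding with 2 μM ketanserin. Filtration and scintillation counting. Ki by Cheng-Prusoff. 2–3 experiments in triplicate.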

[6] = molecular target: D(2) dopamine receptor (Rattus norvegicus) (UniProt P61169); assay: The binding affinity was evaluated on Dopamine receptor D2 expressed in rat striatum by using [3H]spiperone as radioligand; assay type: tissue-based
D(2) dopamine receptor (Rattus norvegicus), sequence (P61169 whole entry): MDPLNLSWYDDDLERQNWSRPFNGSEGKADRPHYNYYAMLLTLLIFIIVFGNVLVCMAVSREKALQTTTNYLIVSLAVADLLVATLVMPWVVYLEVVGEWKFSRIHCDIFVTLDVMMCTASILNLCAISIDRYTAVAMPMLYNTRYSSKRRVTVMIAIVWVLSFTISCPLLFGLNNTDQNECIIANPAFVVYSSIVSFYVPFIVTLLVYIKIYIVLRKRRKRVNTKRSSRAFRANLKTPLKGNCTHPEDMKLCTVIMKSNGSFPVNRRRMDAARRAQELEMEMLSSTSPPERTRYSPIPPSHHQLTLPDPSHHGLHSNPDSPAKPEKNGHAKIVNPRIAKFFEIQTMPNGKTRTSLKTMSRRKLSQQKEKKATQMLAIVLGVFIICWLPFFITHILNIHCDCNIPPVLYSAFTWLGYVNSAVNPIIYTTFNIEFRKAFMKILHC
How it was run: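 Rat striatum membranes in Tris-HCl with 10 μM pargyline, 0.1% ascorbic acid, 120 mM NaCl, 5 mM KCl, 2 mM CaCl2, 1 mM MgCl2. Incubated 15 min at 37 °C with 0.2–0.6 nM [3H]spiperone. Nonspecific binding with 1 μM (+)-butaclamol. Ki by Cheng-Prusoff. 2–3 experiments in triplicate.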

pKi [1] | pKi [2] | pKi [3] | pKi [4] | pKi [5] | pKi [6] | SMILES
9.27 | 7.93 | 9.33 | 10.2 | – | – | COc1cccc(OC)c1OCCNCCOc1ccccc1OCc1ccccc1
6.58 | 6.84 | 8.49 | 7.28 | < 6 | < 6 | COc1cccc(OC)c1OCCNCC1Oc2ccccc2CC1c1ccccc1 (stereo in doubt; 7)
– | 6.73 | – | – | 6.2 | < 6 | COc1cccc(OC)c1OCCNCC1C(=O)c2ccccc2OC1c1ccccc1 (stereo not drawn)
